Screening results (PubChem)
Most compounds without a hit are left out; they make up all but 9.6% or so of the library.
PMI act hi M6P: activators of human phosphomannose isomerase at near-saturating mannose 6-phosphate. P34949. coupled PMI enzyme assay, resazurin fluorescence, 20 min; hits give high values; 1 = untreated enzyme, 0 = substrate-free blank. activation factor at 20 µM. 190,000 compounds, 0.34% hits;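 active = activation factor of 2 or more at 20 µM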
Target sequence (P34949 whole entry, looked up): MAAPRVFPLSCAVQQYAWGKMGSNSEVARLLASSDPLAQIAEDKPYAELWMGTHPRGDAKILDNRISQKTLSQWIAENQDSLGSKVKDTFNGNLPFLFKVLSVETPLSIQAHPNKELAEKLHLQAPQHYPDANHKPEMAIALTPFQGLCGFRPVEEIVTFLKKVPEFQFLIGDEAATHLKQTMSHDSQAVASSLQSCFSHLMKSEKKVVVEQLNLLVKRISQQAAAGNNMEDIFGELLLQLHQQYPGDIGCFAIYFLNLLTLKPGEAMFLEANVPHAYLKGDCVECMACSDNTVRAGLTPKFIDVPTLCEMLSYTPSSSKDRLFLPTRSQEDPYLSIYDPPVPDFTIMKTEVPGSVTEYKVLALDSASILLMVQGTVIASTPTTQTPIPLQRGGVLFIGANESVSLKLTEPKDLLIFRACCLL
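Technique: Diaphorase-driven resazurin-to-resorufin fluorescence, excitation 544, emission 590 nm | Assay system: Human PMI in coupled enzyme assay | Times: Enzyme reaction with compound 20 min at room temperature | Medium: HEPES-buffered pH 7.4 with magnesium and detergent | Reagent: Mannose-6-phosphate 1.0 mM (near-saturating) plus 0.22 mM NADP+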
PTEN del growth: growth suppressors of cells with PTEN tumor suppressor deletion. HCT116 PTEN-null viability, CellTiter-Glo, 60 h; hits give low values. viability, % at 10 µM. 140,000 compounds, 1.2% hits;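 active = viability at or below a set limit, 4 SD under the median of all tested compounds, cut at about 3.7% in these data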;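 note: PTEN knockout HCT116 line with beta catenin targeted HCT116 as companion control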
HCT116 bCat-KO: beta-catenin-lacking colon tumor cell growth suppression; viability, % at 10 µM; 140,000 compounds, 1.5% hits; HCT116 beta-catenin knockout viability, CellTiter-Glo, 60 h; hits give low values;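 active = viability at or under a set limit, the compound median less 4 SD, cut at about 6% in these data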;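 note: 0% = Hyamine 1622 control at 20 µM and 100% = untreated cell control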
L major viab: reduces viability of Leishmania major promastigotes | resazurin fluorescence viability | inhibition, % at 10 µM | 200,000 compounds, 9% hits | AID 1063; in the data active = inhibition above about 50%;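 note: promastigotes grown with compound for 44 hours at 28 °C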
PMI activator: activators of human phosphomannose isomerase. P34949. purified human PMI, coupled resazurin fluorescence, 20 min; hits give high values; 1 = vehicle control, 0 substrate-free wells. activation factor at 20 µM. 190,000 compounds, 0.005% hits. AID 1214;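 active = activation factor of 2 or more at 20 µM, relative to plate controls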
The depositor's hits bear a star; x = no result shown.

SMILES	PMI act hi M6P	PTEN del growth	HCT116 bCat-KO	L major viab	PMI activator
CCCCNC(=S)Nc1ccc(-c2nc3ccc(C)cc3s2)cc1	1.1	62.6	73.4	4.2	1
CC1(C)C(O)=C(c2nc3ccccc3[nH]2)C(=N)N1c1ccccc1	0.9	85.3	71.8	82.2*	1
Cc1ccc2cc(C(c3nnnn3CC3CCCO3)N3CCc4ccccc4C3)c(=O)[nH]c2c1 (stereo not drawn)	1.4	75.6	71.5	93.1*	1
CCOc1ccc(NS(=O)(=O)c2ccc(NC(=S)NC(=O)CC(C)C)cc2)cc1	0.9	79.7	77.5	98.2*	0.9
Cc1ccc(N2C(N)=C(C#N)C(c3cccs3)C3=C2CC(C)(C)CC3=O)cc1 (stereo not drawn)	0.9	78.2	89.6	98.2*	0.9
c1ccc(-c2nnc(CN3CCCc4ccccc43)o2)cc1	2.1*	90.4	80.3	0.8	1.5
CC(C)CC(=O)c1c[nH]c(C(=O)NCc2cccs2)c1	1	111.9	95.5	-1.0	1
CC(=O)Nc1cccc(NC(=O)CSc2nnc(Cc3cccn3C)n2CCc2ccccc2)c1	1	84.4	94.1	-2.5	1
COc1ccc2c(c1OC)C(=O)OC2Nc1nc(-c2cc3ccccc3oc2=O)cs1 (stereo not drawn)	0.9	58.7	58.4	-1.6	0.9
Cn1cc(-c2ccccc2C(N)=O)c(=O)c2cc(Cl)ccc21	1.1	x	x	72.6*	1.1
Oc1c(Cl)cc(Cl)cc1C1=NNC(c2ccc(Cl)cc2)C1 (stereo not drawn)	2.6*	x	x	46.0	1.8
COCCOC(=O)c1c(NC(=O)CN2c3ccccc3CC2C)sc(C(N)=O)c1C (stereo not drawn)	0.8	x	x	1.2	0.9
COc1ccccc1NS(=O)(=O)c1cccc(NC(=O)c2ccc3ccccc3n2)c1	0.9	51.4	65.4	43.0	0.8
CN1CCN(c2ccc(S(=O)(=O)N3CCCCC3)cn2)CC1	1.1	102.9	96.3	17.8	1.1
CC(C)(C)NC(=O)c1ccc(COc2ccccc2Br)o1	1	64.7	65.7	78.2*	1
COc1ccccc1-c1c(C)nn2c(N3CCN(c4ccccc4OC)CC3)cc(C)nc12	0.8	35.6	15.4	32.5	0.9
CCOC(=O)CN1C(=O)C(C)(C)Oc2ccc(C(=O)Nc3ccccc3)cc21	1	99.5	95.5	-5.0	1
COc1ccc2c(C)cc(=S)[nH]c2c1	2.5*	x	x	-8.2	1.6
Cc1cc(NCCCn2ccnc2)n2ncc(-c3ccccc3)c2n1	0.9	76.4	78.3	89.5*	0.9
COc1ccccc1NS(=O)(=O)c1ccc(NC(=O)Cc2cccs2)cc1	1	80.8	84.4	2.3	0.9
O=C(C1CCCO1)N1CCN(C(c2ccccc2)c2ccccc2)CC1 (stereo not drawn)	1.1	104.3	101.0	96.4*	1
Cc1ccc(-c2nn(C)c(=O)c3ccccc23)cc1S(=O)(=O)NCCN1CCOCC1	1.1	91.1	96.5	64.8*	1
CC(=O)c1cnc2n(c1=O)CCS2	0.9	x	x	1.7	1
CN(C)c1ccc(C(=O)/C=C/c2ccc(Br)cc2)cc1	0.9	78.8	88.4	89.9*	0.9
CC(C)(C)c1ccc(S(=O)(=O)Nc2ccc(Cc3ccncc3)cc2)cc1	1	58.5	57.5	88.0*	1.1
SMILES	PMI act hi M6P	PTEN del growth	HCT116 bCat-KO	L major viab	PMI activator
COC(=O)c1cccc(NC(=O)CCc2cc(OC)c(OC)c(OC)c2)c1	1	86.0	90.1	59.1*	1.1
COc1ccc(CCNC(=O)c2ccccc2N(C)S(=O)(=O)c2ccccc2)cc1	1.1	85.8	87.2	80.3*	1
O=C(CN1CCc2ccccc2C1)NCC(=O)Nc1ccc(F)cc1	0.9	x	x	4.3	1
O=C1CC2c3ccccc3C1C1C(=O)N(CCc3ccccc3)C(=O)C21 (stereo not drawn)	1	x	x	-2.9	0.9
CC(C)(C)CC(C)(C)N=C1NS(=O)(=O)c2cc([N+](=O)[O-])ccc21	0.9	x	x	100.3*	0.9
OCCCNC(=S)NC1CCCC1	0.9	x	x	-7.8	1
CC(C)C(=O)N1CCC(CN=CC2=C(O)CC(C)(C)CC2=O)CC1	1.1	90.2	84.2	-3.0	1.1
